The record followed here is the RNAGym collection of RNA variant scans (doi:10.1126/science.aae0568).

The labels stand for the following.
B1: tRNA (parent)
chain: GUUCCGUUGGCGUAAUGGUAACGCGUCUCCCUCCUAAGGAGAAGACUGCGGGUUCGAGUCCCGUACGGAACG

Fewer inactive variants are shown than the library holds.

In this data set the parent is B1. Briefly: yeast fitness relative to wild type (ratio to wild type); higher = fitter; tRNA-Arg(CCU), competitive growth, 37 C, YPD. An outline of the steps: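 Changes in genotype frequencies gave Darwinian fitness relative to wild type. Frequencies were read by 100-nucleotide paired-end sequencing of gene amplicons before and after pooled Saccharomyces cerevisiae strains, carrying tRNA-Arg(CCU) gene variants at the native locus, were competed in YPD at 37°C for 24 hours in six replicates. A genotype was kept only with ≥ 100 starting reads, and estimates < 0.5 were set to 0.5.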
As for GUUCCGUUGGCGUAAUGGUAACGCGUCUCCCUCCUAAGGUGAAGACUGCGGGUUGGAGUCCCGUACGGAACG, the yeast fitness came to 0.664. To GUUCCGUUGGCGUAAUGGUAACGCGUCUCCCUCCUAAGGGGAAGACAGCGGGUUCGAGUCCCGUACGGAACG belongs 0.848; to GUUCCGUUGGCGUAAUGGUAACGCGUCUCCCUCCUAAGGGGAAGACCGCGGGUUCGAGUCCCGUACGGAACG, 0.788. For GUUCCGUUGGCGUAAUGGUAACGCGUCUCCCUCCUAAGGGGAAGACGGCGGGUUCGAGUCCCGUACGGAACG the value was 0.595. For GUUCCGUUGGCGUAAUGGUAACGCGUCUCCCUCCUAAGGUGAAGAUUGCGGGUUCGAGUCCCGUACGGAACG the value was 1.08. As to GUUCCGUUGGCGUAAUGGUAACGCGUCUCCCUCCUAAGGUGCAGUCCGCGGGUUCGAGUCCCGUGCGGAACG, the yeast fitness was at most 0.5.

For the variant GUUCCGUUGGCGUAAUGGUAACGCGUCUCCCUCCUAAGGUGAAGUCUGCGGGUUCGAGUCCCAUACGGAACG, the yeast fitness came to 0.689.

Take GUUCCGUUGGCGUAAUGGUAACGCGUCUCCCUCCUAAGGUGAAGACUGCGGGUUCGGGUCCCGGACGGAACG: the yeast fitness is at most 0.5.

In the case of GUUCCGUUGGCGUAAUGGUAACGCGUCUCCCUCCUAAGGUGACGACUGCGGGCUCGAGUCCCGUACGAAACG, the yeast fitness is at most 0.5. For GUUCCGUUGGCGUAAUGGUAACGCGUCUCCCUCCUAAGGUGAAGACUGCGGGUUCGCGUCCCGUACAGUACG the value was at most 0.5; for GUUCCGUUGGCGUAAUGGUAACGCGUCUCCCUCCUAAGGGGAAGACUGCGGGCUCGAGUCCCGUACGGAACG, 0.827. To GUUCCGUUGGCGUAAUGGUAACGCGUCUCCCUCCUAAGGUGAAGUCUGCGGGCUCGAGUCCCGUACGGAACG belongs 0.684; to GUUCCGUUGGCGUAAUGGUAACGCGUCUCCCUCCUAAGGUGAAGACUGCGGGUUACAGUCCCGUACGGAACG, at most 0.5; to GUUCCGUUGGCGUAAUGGUAACGCGUCUCCCUCCUAAGGGGAAGACUGCAGGUACGAGUCCCGUACGGAACG, 0.552. Turning to GUUCCGUUGGCGUAAUGGUAACGCGUCUCCCUCCUAAGGGGAAGACUACGGGUUCGAGUCCCGUAUGGAACG, the yeast fitness was determined as 0.769.

With GUUCCGUUGGCGUAAUGGUAACGCGUCUCCCUCCUAAGGUGCAGACUGCGGGUUCGAGUCCCGUACAGAACG, the yeast fitness is 0.534. For GUUCCGUUGGCGUAAUGGUAACGCGUCUCCCUCCUAAGGUGUAGACUGGGAGUUCGAGUCCCGUAAGCAACG the value was at most 0.5; for GUUCCGUUGGCGUAAUGGUAACGCGUCUCCCUCCUAAGGUGCAGACUGCGGGUUUGAGUCCUGUACGGAACG, at most 0.5. For GUUCCGUUGGCGUAAUGGUAACGCGUCUCCCUCCUAAGGUGAAGACUCCGGGUUCGAGUCCCAUACGGAACG the value was 0.602; for GUUCCGUUGGCGUAAUGGUAACGCGUCUCCCUCCUAAGGUGAGGACUGCGGGUUCGAGUGCCGUACGGAACG, at most 0.5. For the variant GUUCCGUUGGCGUAAUGGUAACGCGUCUCCCUCCUAAGGUGUAGACUGCGGGUUCGAGUCCCGUCCGGAACG, the yeast fitness amounted to 0.747. To GUUCCGUUGGCGUAAUGGUAACGCGUCUCCCUCCUAAGGGGAAGACUGCGCGUUCGAGUCCCGUACGGAACG belongs 0.664; to GUUCCGUUGGCGUAAUGGUAACGCGUCUCCCUCCUAAGGUGAAGACUGCGGGUUUGAGUCCCGUACGAAACG, at most 0.5.

Consider GUUCCGUUGGCGUAAUGGUAACGCGUCUCCCUCCUAAGGUGAAGUCUACGGGUUUGAGUCCCGUAUGGAACG, for which the yeast fitness is at most 0.5. On to GUUCCGUUGGCGUAAUGGUAACGCGUCUCCCUCCUAAGGUGAAGACUGCGGGUUCGAGUCACGUACGGAACG, for which the yeast fitness was 0.76. To GUUCCGUUGGCGUAAUGGUAACGCGUCUCCCUCCUAAGGUGAAGACUGCGGGUUUGAGUCCCGUCCGGAACG belongs at most 0.5; to GUUCCGUUGGCGUAAUGGUAACGCGUCUCCCUCCUAAGGGGAAGACUGCGGAAUCGAGUCCCGUAUGGAACG, at most 0.5. For GUUCCGUUGGCGUAAUGGUAACGCGUCUCCCUCCUAAGGUGCAGACUGCGGGUUUGAGUCCCGUACGGAACG the value was at most 0.5; for GUUCCGUUGGCGUAAUGGUAACGCGUCUCCCUCCUAAGGUGAAGUCUGCGGGUUCGUGUCCCGUACGGAACG, 0.611; for GUUCCGUUGGCGUAAUGGUAACGCGUCUCCCUCCUAAGGUGAAGACUCUGGGUUCGAGUCCCGUACGGAACG, 0.586.

With GUUCCGUUGGCGUAAUGGUAACGCGUCUCCCUCCUAAGGUGACGACUGCGGGUUCGAGUCCCGUACGAAACG, the yeast fitness stood at 0.605.

With GUUCCGUUGGCGUAAUGGUAACGCGUCUCCCUCCUAAGGGGAAGACUGCGGGUUCGAAUCCCGUACGGAACG, the yeast fitness was 0.857.

With GUUCCGUUGGCGUAAUGGUAACGCGUCUCCCUCCUAAGGGGAAGACUGCGGGUUCGACUCCCGUACGGAACG, the yeast fitness came to 1.05. For GUUCCGUUGGCGUAAUGGUAACGCGUCUCCCUCCUAAGGUGAAGACUGCGGGUUCGAGUCCCGUUCGGAACG the value was 0.868; for GUUCCGUUGGCGUAAUGGUAACGCGUCUCCCUCCUAAGGUGAAGACUGCGGGUUCGAGUCCCGUCCGGAACG, 0.652; for GUUCCGUUGGCGUAAUGGUAACGCGUCUCCCUCCUAAGGGGAAGACUGCGGGUUCGAGCACCGAACGGAACG, at most 0.5. To GUUCCGUUGGCGUAAUGGUAACGCGUCUCCCUCCUAAGGGGAAAACUGCGGGUUCGAGUCCCCUACGGAACG belongs at most 0.5; to GUUCCGUUGGCGUAAUGGUAACGCGUCUCCCUCCUAAGGGGAAGACUGCGCGUUCGAGACACGUACGGUACG, at most 0.5.
